Results as given in ChEMBL document CHEMBL1275336, “Identification of a novel pyrrole derivative endowed with antimycobacterial activity and protection index comparable to that of the current antitubercular drugs streptomycin and rifampin” (Bioorg Med Chem, 2010).
Converted amounts (≈) assume the structure as drawn.

Columns and labels:
[1] = Protection index, ratio of CC50 for Mycobacterium tuberculosis infected mouse J774A1 cells to MIC for Mycobacterium tuberculosis H37Rv ATCC 27294; type: functional, J774.A1
[2] = test system: Mycobacterium tuberculosis; experiment: Antimycobacterial activity against Mycobacterium tuberculosis CIP 103471 after 3 to 28 days by twofold dilution method; type: functional
Summary of the method: (§1)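 Twofold agar dilution in Middlebrook 7H11 with 10% OADC; plates held at 37 °C for 3 or 28 days. MIC is the lowest concentration giving complete inhibition of visible mycobacterial growth. Rifampin, streptomycin and BM521 served as references.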

[3] = test system: Mycobacterium tuberculosis; experiment: Antimycobacterial activity against Mycobacterium tuberculosis H37Rv ATCC 27294 after 3 to 28 days by twofold dilution method; type: functional; summary of the method: as §1
[4] = test system: Mycobacterium tuberculosis; experiment: Antimycobacterial activity against Mycobacterium tuberculosis H37Rv ATCC 27294 infected in mouse J774A1 cells assessed as reduction of bacterial growth at 0.125 ug/ml after 6 days relative to untreated control; type: functional, J774.A1; parameters: scale not given: the % may be the effect or the level left
[5] = test system: Mycobacterium tuberculosis; experiment: Antimycobacterial activity against Mycobacterium tuberculosis H37Rv ATCC 27294 infected in mouse J774A1 cells assessed as reduction of bacterial growth at 1 ug/ml after 6 days relative to untreated control; type: functional, J774.A1; parameters: scale not given: the % may be the effect or the level left
[6] = test system: Mycobacterium tuberculosis; experiment: Antimycobacterial activity against Mycobacterium tuberculosis H37Rv ATCC 27294 infected in mouse J774A1 cells assessed as reduction of bacterial growth at 0.25 ug/ml after 6 days relative to untreated control; type: functional, J774.A1; parameters: scale not given: the % may be the effect or the level left
[7] = test system: Mycobacterium tuberculosis; experiment: Antimycobacterial activity against Mycobacterium tuberculosis H37Rv ATCC 27294 infected in mouse J774A1 cells assessed as reduction of bacterial growth at 0.5 ug/ml after 6 days relative to untreated control; type: functional, J774.A1; parameters: scale not given: the % may be the effect or the level left

Compound	PI [1]	MIC [2] [µg/mL]	MIC [3] [µg/mL]	Activity [4] [%]	Activity [5] [%]	Activity [6] [%]	Activity [7] [%]
COc1ccc(-c2cc(CN3CCSCC3)c(C)n2-c2ccc(C)cc2)cc1	46.2	0.5 (≈ 1.27 µM)	0.25 (≈ 0.637 µM)	–	–	–	–
CSc1ccc(-n2c(-c3ccc(F)cc3)cc(CN3CCSCC3)c2C)cc1	>128	1 (≈ 2.42 µM)	1 (≈ 2.42 µM)	–	–	–	–
COc1ccc(-n2c(-c3ccc(C)cc3)cc(CN3CCSCC3)c2C)cc1	6.57	1 (≈ 2.55 µM)	2 (≈ 5.09 µM)	–	–	–	–
CCc1ccc(-c2cc(CN3CCSCC3)c(C)n2-c2ccc(OC)cc2)cc1	36.06	0.5 (≈ 1.23 µM)	0.5 (≈ 1.23 µM)	–	–	–	–
CCc1ccc(-n2c(-c3ccc(OC)cc3)cc(CN3CCSCC3)c2C)cc1	63.04	0.5 (≈ 1.23 µM)	0.25 (≈ 0.615 µM)	–	–	–	–
CCCc1ccc(-c2cc(CN3CCSCC3)c(C)n2-c2ccc(OC)cc2)cc1	>512	0.5 (≈ 1.19 µM)	0.25 (≈ 0.594 µM)	–	–	–	–
CCCc1ccc(-n2c(-c3ccc(OC)cc3)cc(CN3CCSCC3)c2C)cc1	49.12	0.25 (≈ 0.594 µM)	0.25 (≈ 0.594 µM)	–	–	–	–
COc1ccc(-n2c(-c3ccc(C(C)C)cc3)cc(CN3CCSCC3)c2C)cc1	9.76	0.5 (≈ 1.19 µM)	0.5 (≈ 1.19 µM)	–	–	–	–
COc1ccc(-c2cc(CN3CCSCC3)c(C)n2-c2ccc(C(C)C)cc2)cc1	40.88	0.25 (≈ 0.594 µM)	0.25 (≈ 0.594 µM)	–	–	–	–
CSc1ccc(-n2c(-c3ccc(C)cc3)cc(CN3CCSCC3)c2C)cc1	69.06	1 (≈ 2.45 µM)	1 (≈ 2.45 µM)	–	–	–	–
CSc1ccc(-c2cc(CN3CCSCC3)c(C)n2-c2ccc(C)cc2)cc1	73.6	0.25 (≈ 0.612 µM)	0.25 (≈ 0.612 µM)	–	–	–	–
CCc1ccc(-c2cc(CN3CCSCC3)c(C)n2-c2ccc(SC)cc2)cc1	102.96	1 (≈ 2.37 µM)	0.25 (≈ 0.591 µM)	–	–	–	–
CCc1ccc(-n2c(-c3ccc(SC)cc3)cc(CN3CCSCC3)c2C)cc1	68.72	0.25 (≈ 0.591 µM)	0.25 (≈ 0.591 µM)	–	–	–	–
CCCc1ccc(-c2cc(CN3CCSCC3)c(C)n2-c2ccc(SC)cc2)cc1	359.68	0.5 (≈ 1.14 µM)	0.25 (≈ 0.572 µM)	–	–	–	–
CCCc1ccc(-n2c(-c3ccc(SC)cc3)cc(CN3CCSCC3)c2C)cc1	202	0.5 (≈ 1.14 µM)	0.125 (≈ 0.286 µM)	–	–	–	–
CSc1ccc(-n2c(-c3ccc(C(C)C)cc3)cc(CN3CCSCC3)c2C)cc1	229.9	0.5 (≈ 1.14 µM)	0.5 (≈ 1.14 µM)	–	–	–	–

Compound	PI [1]	MIC [2] [µg/mL]	MIC [3] [µg/mL]	Activity [4] [%]	Activity [5] [%]	Activity [6] [%]	Activity [7] [%]
CSc1ccc(-c2cc(CN3CCSCC3)c(C)n2-c2ccc(C(C)C)cc2)cc1	286.24	0.5 (≈ 1.14 µM)	0.125 (≈ 0.286 µM)	–	–	–	–
Cc1c(CN2CCSCC2)cc(-c2ccccc2C(F)(F)F)n1-c1ccc(F)cc1	–	–	> 16	–	–	–	–
Cc1c(CN2CCSCC2)cc(-c2ccc(F)cc2)n1-c1ccccc1C(F)(F)F	0.65	–	4 (≈ 9.21 µM)	–	–	–	–
Cc1c(CN2CCSCC2)cc(-c2ccc(C(F)(F)F)cc2)n1-c1ccc(F)cc1	8.46	–	1 (≈ 2.3 µM)	–	–	–	–
Cc1c(CN2CCSCC2)cc(-c2ccc(F)cc2)n1-c1ccc(C(F)(F)F)cc1	0.29	–	8 (≈ 18.4 µM)	–	–	–	–
COc1ccccc1-c1cc(CN2CCSCC2)c(C)n1-c1ccc(F)cc1	–	–	> 16	–	–	–	–
COc1ccccc1-n1c(-c2ccc(F)cc2)cc(CN2CCSCC2)c1C	–	–	> 16	–	–	–	–
COc1ccc(-c2cc(CN3CCSCC3)c(C)n2-c2ccc(F)cc2)cc1	>480	–	0.25 (≈ 0.63 µM)	–	–	–	–
COc1ccc(-n2c(-c3ccc(F)cc3)cc(CN3CCSCC3)c2C)cc1	5.32	–	4 (≈ 10.1 µM)	–	–	–	–
CSc1ccccc1-c1cc(CN2CCSCC2)c(C)n1-c1ccc(F)cc1	1.39	16 (≈ 38.8 µM)	16 (≈ 38.8 µM)	–	–	–	–
CSc1ccccc1-n1c(-c2ccc(F)cc2)cc(CN2CCSCC2)c1C	4.2	8 (≈ 19.4 µM)	8 (≈ 19.4 µM)	–	–	–	–
CSc1ccc(-c2cc(CN3CCSCC3)c(C)n2-c2ccc(F)cc2)cc1	>1000	< 0.125	0.125 (≈ 0.303 µM)	96.12	99.81	99.02	99.72
Cc1ccc(-c2cc(CN3CCSCC3)c(C)n2-c2ccc(F)cc2)cc1	272.16	0.125 (≈ 0.328 µM)	0.25 (≈ 0.657 µM)	–	–	–	–
CO[C@H]1/C=C/O[C@@]2(C)Oc3c(C)c(O)c4c(O)c(c(/C=N/N5CCN(C)CC5)c(O)c4c3C2=O)NC(=O)/C(C)=C\C=C\[C@H](C)[C@H](O)[C@@H](C)[C@@H](O)[C@@H](C)[C@H](OC(C)=O)[C@@H]1C [RIFAMPIN]	828.12	0.25 (≈ 0.304 µM)	0.25 (≈ 0.304 µM)	96.59	99.97	99.83	99.93
CN[C@@H]1[C@H](O[C@H]2[C@H](O[C@H]3[C@H](O)[C@@H](O)[C@H](N=C(N)N)[C@@H](O)[C@@H]3N=C(N)N)O[C@@H](C)[C@]2(O)C=O)O[C@@H](CO)[C@H](O)[C@H]1O [STREPTOMYCIN]	>2000	0.5 (≈ 0.86 µM)	0.5 (≈ 0.86 µM)	–	–	–	–
